Among the data in ChEMBL document CHEMBL4513216, “Probing the Open Global Health Chemical Diversity Library for Multistage-Active Starting Points for Next-Generation Antimalarials” (ACS Infect Dis, 2020) are cytotoxicity values, retold here.

Molecules are shown by their SMILES.

This data set can be described thus: Toxicity liver stage against HepG2, at 10uM. Conditions: human, HepG2-A16-CD81EGFP cells; read-out: INHIBITION
Set-up: test concentration 10 uM, cell line HepG2-A16-CD81EGFP. The format is cell-based. In a few lines:
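Uninfected HepG2-A16-CD81EGFP cells, 3 × 10^3 per well, 1536-well, plated on prespotted compound at 10 μM final, parasite-free screening media added to match infected plates; puromycin 10 μM positive, DMSO 0.5% negative; run in parallel with 48 h PbLuc assay at 37 °C, 5% CO2; viability by CellTiter-Glo luminescence, normalized to controls.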
For `CC[C@@H](CO)NC(=O)c1coc(COc2ccc(OC)cc2)n1`, the cytotoxicity at 10 µM turned out to be 15%. With `Cc1ccc(NC(=O)Nc2c[nH]c(=O)[nH]c2=O)c(C)c1`, the cytotoxicity at 10 µM came out at 18.2%. The figure for `COc1c(CNC(C)C(=O)NC2CCCC2)c(C)nn1C` (configuration not stated) is -8.45%; for `Clc1ccc(-c2nnc([C@H]3CCN(C4CCCCC4)C3)o2)cc1` it is -120%; for `CCC(C)(CCO)NC(=O)c1ccon1` (configuration not stated) it is 4.13%. Turning to `Cc1cc2n(n1)CC(CNCc1ccnc(-n3ccnc3C)c1)CN2` (configuration not stated), the cytotoxicity at 10 µM was -4.95%.

`COCCCn1nnc(C2(NC(=O)c3ccccc3)CCCC2)n1`: the cytotoxicity at 10 µM amounted to 9.24%. In the case of `CC(c1nc(C(C)(C)C)no1)N1CCN(C(=O)CN2CCOCC2)CC1` (configuration not stated), the cytotoxicity at 10 µM is -3.51%. For `O=C1N(Cc2ccc(F)c(F)c2)CCCC1(O)CNCc1ccccn1` (configuration not stated), the cytotoxicity at 10 µM was -2.63%. With `Cc1oncc1C(=O)N1CCC2(CCN(Cc3ccccn3)C2=O)C1` (configuration not stated), the cytotoxicity at 10 µM was -11.4%.

Regarding `O=S(=O)(Nc1ccc(N2CCOCC2)cn1)c1ccc(F)cc1`, the cytotoxicity at 10 µM was -6.64%.

As for `COc1c(CNC(c2cccc(F)c2)c2nccn2C)c(C)nn1C` (configuration not stated), the cytotoxicity at 10 µM is -9.19%. In the case of `Cc1nc(CN(Cc2ccccc2F)C2CCC2)no1`, the cytotoxicity at 10 µM came out at 6.95%. In the case of `CC(C)c1nccn1C1CCCN(C(=O)CCc2cnn(C)c2)C1` (configuration not stated), the cytotoxicity at 10 µM is -1.58%. With `Cc1csc(C2(NCc3nc(-c4ccco4)no3)CCCC2)n1` the figure was 3.18%; with `Cn1nc(C2CN(C(=O)c3ccncc3)C2)c2nccnc21`, -8.8%; with `COCCNC(=O)[C@]12COC[C@H]1CN(C1CCOCC1)C2`, -109%. As for `OCCOCCNCC1(c2ccc(F)cc2)CCOC1` (configuration not stated), the cytotoxicity at 10 µM is -147%. With `CN1CCC(NC(=O)Nc2ccc(Br)c(F)c2)C1=O` (configuration not stated) the figure was -147%; with `CCOc1ncccc1C(=O)N1CCCC1Cn1cc(C)cn1` (configuration not stated), 0.787%; with `O=C(Nc1cnc2n1CCCC2)C1CCCN1C1CCNCC1` (configuration not stated), 11.6%. With `COC(=O)CCC(=O)N1CCc2nc(C(=O)N(C)C)sc2CC1` the figure was 18.7%; with `CN1CCCn2c(nc(CNC(=O)c3ccsc3)cc2=O)C1`, 3.09%. With `c1cnc(N2CCC(c3nccn3CC3CC3)CC2)nc1` the figure was -7.28%.

Turning to `CC(=O)NC1CCCN(C(=O)c2ccc(Br)cc2O)C1` (configuration not stated), the cytotoxicity at 10 µM was -10.4%. Consider `CC(C)c1noc(CCNC(=O)N2CCN(c3cccs3)CC2)n1`, for which the cytotoxicity at 10 µM is -5.37%.

In the case of `CCC(=O)Nc1cccc(OCC(=O)N(C)Cc2ccon2)c1`, the cytotoxicity at 10 µM stood at 5.37%. For the molecule `CN1CCN(Cc2nnc(C3CCN(C(CO)CO)CC3)n2C)CC1`, the cytotoxicity at 10 µM turned out to be 2.52%. With `CCC(C)NC(=O)c1ccc(CNC(=O)CCC(C)C)cc1` (configuration not stated) the figure was 2.27%; with `O=C(CCCn1nnc(-c2ccc(F)cc2)n1)N1CCOCC(CO)C1` (configuration not stated), 16.2%; with `COC(=O)c1ccccc1S(=O)(=O)NC(=O)c1cccc2c1OCCO2`, -12.5%. With `CCn1cc2c(n1)CN(S(=O)(=O)Cc1ccccc1)CC2COC` (configuration not stated) the figure was 10.6%. The figure for `COc1cc2[nH]c(=O)c(CN3CCCC3C)cc2c(OC)c1OC` (configuration not stated) is -7.74%; for `c1cc(CN2CCOCC3(CCN(CC4CCOCC4)CC3)C2)ccn1` it is -82.6%. Consider `CCCc1cncnc1N1CCC(NCCc2ccc(O)cc2)CC1`, for which the cytotoxicity at 10 µM stood at 2.47%. `COc1ccc(C)cc1-c1csc(Cn2ccc(=O)[nH]c2=O)n1`: the cytotoxicity at 10 µM turned out to be 4.16%. Regarding `C[C@@H]1CN(CC(=O)NCc2ccccn2)C[C@]1(C)O`, the cytotoxicity at 10 µM was -5.68%. With `CC1CN(c2ccccc2Cl)C(=O)CN1C(=O)c1c[nH]c(=O)c(Cl)c1` (configuration not stated) the figure was 0.345%; with `CCN(C)C(=O)CCC(=O)c1cccs1`, 3.9%; with `CCOC(=O)CN1CCC(C(=O)c2cc(F)ccc2F)CC1`, -8.11%. The figure for `O=C(c1ccc(Cn2cccc2)cc1)N1CCN(CCO)CC1` is -3.69%; for `CCS(=O)(=O)Nc1cnn(Cc2cccc(C)c2)c1` it is 0.724%; for `CSCC(CCO)NC(=O)c1cccc(Cl)c1F` (configuration not stated) it is 19%. With `O=C(NCCn1ccnc1)c1csc(Br)c1` the figure was 13%; with `Cc1noc(C)c1CN1CCc2cnn(C)c2C1COCC1CC1` (configuration not stated), 10.7%; with `COCC(=O)Nc1ccc(Sc2nncn2C)c(Cl)c1`, -5.48%.

Take `CN(Cc1ccccc1)c1cnn(CC2CCCCO2)c(=O)c1` (configuration not stated): the cytotoxicity at 10 µM came out at 0.992%.

In the case of `Cc1ccccc1CC(=O)N1C[C@@H](O)[C@H](N2CCOCC2)C1`, the cytotoxicity at 10 µM was -4.05%. With `CN1C(=O)c2cccc(NC(=O)c3ccc4c(c3)OCCO4)c2C1=O` the figure was 4.02%. With `CNC(=O)CN1CC[C@H]2CN(C(=O)c3ccc(C)cc3)C[C@H]2C1` the figure was -4.06%; with `CCn1cc(C(=O)NCCc2nc(-c3ccc(C)cc3)n[nH]2)c(C)n1`, 9.03%. Take `CC(C)CN(Cc1ccc(O)c(C(=O)O)c1)Cc1cnn(C)c1`: the cytotoxicity at 10 µM is -3.86%. As for `COC(=O)N1C[C@@H]2CC[C@H]1CN(Cc1ccncc1)C2`, the cytotoxicity at 10 µM is -10%. Consider `CN1CCC(Oc2ccc(NC(=O)c3cccc(Cl)c3)cc2)CC1`, for which the cytotoxicity at 10 µM is -8.45%.

For the molecule `Cc1ccc(OCCN(C)Cc2nccn2C)c(C)c1`, the cytotoxicity at 10 µM was 5.51%. With `O=C(Cc1csc(-c2ccoc2)n1)NCCC(=O)N1CCCCC1` the figure was 9.13%; with `Cn1ccc(-c2cc(C(=O)N3CCC(C(N)=O)CC3)c3ccccn23)n1`, -105%. The figure for `CCOCC1c2c(cnn2C)CCN1C(=O)c1cc(C)on1` (configuration not stated) is -81.9%; for `COc1ccc(OC)c(Sc2ncccc2C(=O)NCCSC)c1` it is 20.7%; for `O=C(Nc1ccccc1)C1=NOC2(CCCN(C(=O)N3CCCC3)C2)C1` (configuration not stated) it is -1.66%. The figure for `Cc1c(CNC(=O)C2CCCN2C(=O)C2CC2)oc2ccccc12` (configuration not stated) is 5.6%.

For the molecule `O=C(NC1CCN(c2ccc(-c3ccccc3F)nn2)C1)C1CCC1` (configuration not stated), the cytotoxicity at 10 µM came to 26%. In the case of `Cc1nc(NCc2cccnc2)c2c(n1)c(C)nn2C`, the cytotoxicity at 10 µM is -3.42%.

On to `CCS(=O)(=O)NCCNC(C)(C)c1nc(C)cs1`, for which the cytotoxicity at 10 µM is -0.396%.

Regarding `Cc1ccc(CNCC(C)Oc2ccccn2)cc1` (configuration not stated), the cytotoxicity at 10 µM stood at 5.4%. As to `Cc1cc(N2CCN(Cc3ccccc3)CC(O)C2)nc(N)n1` (configuration not stated), the cytotoxicity at 10 µM is 1.06%. The figure for `O=C(CN1CCC(C(=O)c2cc(F)ccc2F)CC1)NC1CC1` is -6.04%; for `Cc1ccc2nc(CN(Cc3ccc(C)o3)C(C)C)cc(=O)n2c1` it is 5.6%. Regarding `CCc1ccc(C2CCCN2C(=O)CNC(=O)CCC(C)C)o1` (configuration not stated), the cytotoxicity at 10 µM was -10.2%. The figure for `CC1c2ncc(CNC(=O)C3CC3)n2CCN1Cc1ccsc1` (configuration not stated) is 1.06%; for `C=C(C)CN(CC)Cc1nc(C(C)(C)C)no1` it is -4.57%; for `CCC[C@H]1CN(Cc2ccc3c(c2)OCCO3)C[C@@H]1NC(=O)COC` it is -4.19%. The figure for `CS(=O)(=O)N1C[C@H]2CCCN(Cc3nccs3)[C@H]2C1` is -1.65%; for `CN(C)c1nccnc1C1CCN(c2cnccn2)CC1` it is 4.58%. With `CSCCC(=O)NCc1cc2n(n1)CCCN(C1CCCCC1)C2` the figure was 19.9%; with `CC(C)CCc1noc(CN2CCCN(C(=O)c3ccco3)CC2)n1`, -7.06%; with `Cc1cc(NC(=O)CN2CCCC(Cn3nc(C)nc3C)C2)n(C)n1` (configuration not stated), -9.54%. `CSc1ncc(C(=O)N2CCC(O)(CN3CCOCC3)C(C)(C)C2)cn1` (configuration not stated): the cytotoxicity at 10 µM was -2.16%. With `CCC(c1ccccc1)N1CCN(C(=O)c2cc(C(N)=O)c[nH]2)CC1` (configuration not stated) the figure was 2.96%. On to `O=S1(=O)c2ccccc2OCC2(CCN(CCO)CC2)CN1CC1CC1`, for which the cytotoxicity at 10 µM turned out to be 0.864%. With `CC[C@@H](CO)Nc1cc(-c2cn[nH]c2)ncn1` the figure was -4.78%; with `CC1CCC(NC(=O)Nc2ccc(CC(=O)N(C)C)cc2)CC1` (configuration not stated), 3.85%; with `CC(C(=O)N1CCc2sccc2C1)N1CCC(N2CCCC2)CC1` (configuration not stated), 10.9%. Take `Cc1noc(C(C)N(C)CC(=O)NCCc2ccc(Cl)cc2)n1` (configuration not stated): the cytotoxicity at 10 µM worked out at 10.3%. The figure for `O=C(CC1CC1)NCc1cn2c(n1)CN(C(=O)c1cccnc1)CC2` is 1.03%; for `CCOc1ccccc1C(=O)NC(CC(=O)O)c1cccs1` (configuration not stated) it is -11.4%; for `Cc1csc(CN2CC[C@H]3C[C@@H](c4nnc(C)[nH]4)O[C@@H]3C2)n1` it is 1.56%. The figure for `CC(NC(=O)Nc1ccncc1)c1ccc2c(c1)CC(=O)N2` (configuration not stated) is -5.76%.

Take `CCOc1cccc(CNC2CCCN(Cc3noc(C)n3)C2)c1` (configuration not stated): the cytotoxicity at 10 µM was -2.3%. Regarding `CN(CCc1ccccc1)Cc1cnc(C2(C)CCCCO2)nc1` (configuration not stated), the cytotoxicity at 10 µM was 1.99%.

Take `CC(C)c1nnc(NC(=O)N(C)Cc2ccc(C(N)=O)cc2)s1`: the cytotoxicity at 10 µM turned out to be 12%.

With `Cn1cc(NC(=O)Nc2ccccn2)cc(Cl)c1=O`, the cytotoxicity at 10 µM is -7.82%. As to `Cc1cn2nc(N3CCCN(Cc4noc(C)n4)CC3)sc2n1`, the cytotoxicity at 10 µM was determined as 0.529%. The figure for `CCCC(=O)NCC(=O)Nc1cc(F)ccc1SCC(F)F` is 10.8%. `C=C(C)CN(CC)S(=O)(=O)c1cccc(F)c1C#N`: the cytotoxicity at 10 µM is -6.03%. The figure for `Cc1nn(C)c(Cl)c1C1CCCN1Cc1ccc(C(N)=O)cc1` (configuration not stated) is -3.69%; for `NC(=O)N1C[C@H](NC(=O)c2cscn2)[C@@H]2OCCC[C@@H]21` it is -99%.
